From PubChem BioAssay AID686992 (Broad Institute, 2013)
Screen size: about 260,000 compounds; about 960 (0.37%) were called active. The full list was thinned out, with actives kept by preference. Unmarked numbers belong to inactive results.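 Rule for the calls: active = mean E-selectin-positive cell signal at least 10% of the positive control, reached in at least 60% of replicates, without over 20% cell loss; inconclusive = no rule given, readout overlaps actives, possibly toxicity-flagged; inactive = the rest, including those meeting only one limit.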

biological target: E-selectin (Homo sapiens) (UniProt P16581); assay: inducers of endothelial E-selectin expression – imaging, HUVEC, immunofluorescence imaging, single point, primary screen (AID 686992); details: at 7.58 µM, active compounds read high, normalized: neutral wells 0, TNF-alpha wells 100;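 note: signal is the percent of cells scored E-selectin positive by PE staining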
Procedure, shortened: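 Material: HUVEC primary endothelial cells; Amount: 3,000 cells per well; Dosing: single concentration; Medium: EGM-2 growth medium on 0.1% gelatin-coated wells; Read-out basis: percent E-selectin-positive cells; Signal: immunofluorescence imaging; Control set: TNF-alpha, DMSO.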

E-selectin (Homo sapiens), sequence (P16581 whole entry, looked up): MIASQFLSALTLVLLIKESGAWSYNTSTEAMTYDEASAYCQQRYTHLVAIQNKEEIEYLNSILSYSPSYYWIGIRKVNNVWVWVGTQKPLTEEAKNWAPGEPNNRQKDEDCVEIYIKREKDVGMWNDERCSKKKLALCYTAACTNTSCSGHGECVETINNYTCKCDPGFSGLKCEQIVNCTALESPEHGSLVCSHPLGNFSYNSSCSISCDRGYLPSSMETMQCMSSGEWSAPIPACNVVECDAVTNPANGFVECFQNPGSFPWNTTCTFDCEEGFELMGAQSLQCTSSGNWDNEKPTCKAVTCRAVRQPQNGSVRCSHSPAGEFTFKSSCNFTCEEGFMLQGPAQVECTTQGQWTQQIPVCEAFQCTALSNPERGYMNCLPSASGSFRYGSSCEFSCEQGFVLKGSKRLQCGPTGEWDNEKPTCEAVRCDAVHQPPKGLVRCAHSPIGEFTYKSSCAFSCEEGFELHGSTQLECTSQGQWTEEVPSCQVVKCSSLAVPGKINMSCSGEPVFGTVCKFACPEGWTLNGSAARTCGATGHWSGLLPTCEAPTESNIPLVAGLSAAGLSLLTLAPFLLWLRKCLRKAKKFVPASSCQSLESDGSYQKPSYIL

Row | SMILES | activation
1 | Cc1nc(-c2ccc(F)cc2)c(CC(=O)N2CCN(S(=O)(=O)c3ccc(F)cc3)CC2)s1 | -0.541%
2 | COc1ccc(CN(C)C[C@H]2Oc3c(NC(=O)c4cnccn4)cccc3C(=O)N([C@H](C)CO)C[C@@H]2C)cc1 | 39% (active)
3 | C[C@@H]1CN([C@@H](C)CO)C(=O)c2cc(-c3cccc(F)c3)cnc2O[C@@H]1CN(C)Cc1ccccc1 | -0.282%
4 | COc1ccc(C2/C=C\CN(CC(C)C)CC(=O)N2Cc2ccc(F)cc2)cc1 (stereo unspecified) | -0.215%
5 | COc1ccc(S(=O)(=O)N(C)CC(=O)NCCCN2CCOCC2)cc1Cl | 0.0915%
6 | COc1ccc(-c2nnc3n2CCCCC3)cc1 | 31.2% (active)
7 | O=C(NC1CCCC1)[C@@H]1[C@@H](CO)[C@@H]2Cn3c(ccc(-c4ccc(F)cc4)c3=O)[C@H]1N2Cc1cocn1 | 0.192%
8 | CCC(=O)Nc1ccc2c(c1)OC[C@H](C)N(CC1CCOCC1)C[C@@H](C)[C@@H](OC)CN(C)C2=O | 0.195%
9 | O=S(=O)(NCC1CC1)c1ccc(F)c(Cl)c1 | -0.0605%
10 | CCC(=O)N1CC2(C1)[C@H](c1ccc(-c3ccc(C)cc3)cc1)[C@H](CO)N2S(C)(=O)=O | -0.277%
11 | CC(C)C[C@H]1CN([C@@H](Cc2ccccc2)CN2CCC[C@@H]2CN2C(=O)C(=O)NC[C@@H]2Cc2ccc(O)cc2)C(=O)C(=O)N1CCc1ccccc1 | 9.99%
12 | COc1ccc(NC(=O)Nc2ccc3c(c2)C(=O)N([C@@H](C)CO)C[C@H](C)[C@@H](CN(C)S(=O)(=O)c2ccc(Cl)cc2)O3)cc1 | 8.29%
13 | COc1ccc(S(=O)(=O)NCC(=O)NCc2cc(=O)n(C)c(=O)n2C)cc1F | 79.6% (active)
14 | Cc1cccc(NC(=O)CSc2nc3[nH]ncc3c(=O)[nH]2)c1 | -0.483%
15 | COc1ccccc1CCn1cnc(-c2ccccc2)c1C(C)C | -0.038%
16 | CN1C(=O)c2cc(NC(=O)C3CCCC3)ccc2OC[C@H]2O[C@H](CC(=O)NCc3ccccc3F)CC[C@H]21 | 0.0215%
17 | CO[C@H]1CN(C)C(=O)c2cc(NC(=O)C3CCOCC3)ccc2OC[C@@H](C)N(Cc2cccnc2)C[C@@H]1C | -0.0535%
18 | CCOc1ccc(NC(=O)CC2C(=O)N(c3ccccc3)C(=O)N2CCOC)cc1 (stereo unspecified) | -0.224%
19 | CCC(C)CN1C(=O)CSCC1(C)C(=O)NCc1ccccc1 (stereo unspecified) | 0.0415%
20 | Cc1coc2cc3oc(=O)c(CCC(=O)O)c(C)c3cc12 | 0.29%
21 | CCCN1C[C@@H](C)[C@@H](OC)CN(C)C(=O)c2cc(NC(=O)CC(F)(F)F)ccc2OC[C@H]1C | 0.11%
22 | CCOC(=O)[C@]12CCC=C1N(Cc1ccco1)C(=O)[C@H](CC(=O)NCc1cccc(C(F)(F)F)c1)C2 | -0.145%
23 | O=C(N[C@H]1C=C[C@@H](CC(=O)N2CCc3ccccc3C2)O[C@@H]1CO)C1CCOCC1 | -0.136%
24 | C[C@H](CO)N1C[C@H](C)[C@@H](CN(C)C(=O)Nc2cccc3ccccc23)Oc2c(NS(=O)(=O)c3ccccc3)cccc2C1=O | -0.43%
25 | CCN(CC)c1ccc(NC(=O)CN2CCN(c3ccccn3)CC2)cc1 | 0.001%
26 | COC(=O)C[C@@H]1CC[C@H]2[C@H](COc3ccc(NC(=O)c4ccccc4F)cc3C(=O)N2C)O1 | 0.0145%

Row | SMILES | activation
27 | Cc1ccccc1-c1csc(C(O)c2cccc(Cl)c2)n1 (stereo unspecified) | 0.0645%
28 | Cc1cc2nc(-c3ccc(F)cc3)c(Cc3ccsc3)n2c(C)c1Br | 0.0835%
29 | Cn1c(Nc2ccc(F)cc2)nc2cc(-c3ccsc3)sc2c1=O | 0.0175%
30 | COc1ccc(N2CCN(C(=O)c3ccccc3NC(=O)C3=C(C)OCCS3)CC2)cc1 | 54.3% (active)
31 | CCc1ccc(N2CC(C(=O)Nc3ccc(S(=O)(=O)Nc4nccs4)cc3)CC2=O)cc1 (stereo unspecified) | 0.004%
32 | Cc1ccc(CSc2nc3[nH]ncc3c(=O)[nH]2)cc1 | 92.1% (active)
33 | COc1cccc(C(=O)Nc2ccc3nc4n(c(=O)c3c2)CCCCC4)c1 | 0.059%
34 | CCCCCCNC(=O)O[C@H]1CN(C(=O)OC(C)C)N(C(=O)OC(C)C)[C@@H]2CN(S(=O)(=O)c3ccc(C)cc3)C[C@]12O | 0.079%
35 | C/C=C/c1cnc2c(c1)C(=O)N([C@@H](C)CO)C[C@H](C)[C@@H](CN(C)C(=O)C1CC1)O2 | 0.382%
36 | N#C[C@@H]1[C@@H](c2ccc(-c3ccccc3F)cc2)[C@@H](CO)N1C(=O)c1ccccn1 | 0.692%
37 | CN1C(=O)C(Br)(Br)CC1c1cccnc1 (stereo unspecified) | 0.457%
38 | CCOC(=O)C1CSCCS(=O)(=O)N1Cc1ccc(Cl)cc1 (stereo unspecified) | 0.0275%
39 | C[C@H]1CN([C@@H](C)CO)C(=O)c2cc(Br)cnc2O[C@H]1CN(C)Cc1cccc(F)c1 | 87.1% (active)
40 | C[C@H]1CN([C@@H](C)CO)C(=O)c2cccc(NC(=O)c3cnccn3)c2O[C@@H]1CN(C)Cc1ccc(Oc2ccccc2)cc1 | 0.0435%
41 | Cc1[nH]nc2c1C(c1ccc(Br)cc1)NC2=O (stereo unspecified) | -0.228%
42 | C[C@H](CO)N1C[C@H](C)[C@H](CN(C)S(=O)(=O)c2ccccc2)Oc2c(NC(=O)Nc3ccccc3)cccc2C1=O | 392% (active)
43 | CO[C@@H]1CN(C)C(=O)c2cc(NS(=O)(=O)c3ccc(C)cc3)ccc2OC[C@H](C)N(Cc2nccs2)C[C@@H]1C | -0.0505%
44 | COCCCNC(=O)C[C@H]1C[C@@]2(C(=O)OC)C(=C[C@H](C(C)(C)C)O[C@@H]2C)N(Cc2ccc3c(c2)OCO3)C1=O | -0.0885%
45 | O=S1(=O)CCN(C2CCCCCCCCCCC2)CC1 | -0.851%
46 | Cc1cc(S(=O)(=O)c2cc3ccc(O)c(C)c3oc2=O)ccc1F | 69.9% (active)
47 | Cc1noc(C)c1NC(=O)Nc1ccc2c(c1)C(=O)N([C@@H](C)CO)C[C@H](C)[C@H](CN(C)S(=O)(=O)c1ccc(Cl)cc1)O2 | -0.247%
48 | COc1ccc(C(C)(O)c2nc(-c3cc(F)cc(F)c3)cs2)cc1 (stereo unspecified) | 0.357%
49 | C[C@@H]1CN([C@@H](C)CO)C(=O)Cc2cc(NC(=O)Nc3ccc(C(F)(F)F)cc3)ccc2O[C@H]1CN(C)C(=O)Nc1ccc(F)cc1 | -0.224%
50 | Cc1noc(C)c1NC(=O)Nc1ccc2c(c1)CC(=O)N([C@@H](C)CO)C[C@@H](C)[C@@H](CN(C)Cc1ccc(Cl)c(Cl)c1)O2 | 449% (active)
51 | COc1ccc(OC)c(C(O)c2ncc(-c3cccc(C(F)(F)F)c3)[nH]2)c1 (stereo unspecified) | -0.085%
52 | C[C@@H]1CN([C@@H](C)CO)C(=O)Cc2cc(NC(=O)NC3CCCCC3)ccc2O[C@H]1CN(C)C(=O)Nc1ccc(C(F)(F)F)cc1 | 0.389%

Row | SMILES | activation
53 | C[C@@H]1CN([C@@H](C)CO)C(=O)Cc2cc(NC(=O)CCC(F)(F)F)ccc2O[C@@H]1CN(C)C(=O)Nc1cccc2ccccc12 | 0.23%
54 | CO[C@H]1CN(C)C(=O)c2cc(NC(=O)c3cc(C)on3)ccc2OC[C@@H](C)N(C(C)=O)C[C@H]1C | -0.127%
55 | O=C(Nc1ccc(Br)cc1)c1cc(S(=O)(=O)Nc2ccccn2)ccc1Cl | 0.225%
56 | O=C(COC(=O)CCc1c[nH]c2ccccc12)Nc1cccc(Cl)c1 | 5.9%
57 | COc1ccc(N2CCN(C(=O)CNC(=O)c3ccc(Br)o3)CC2)cc1 | -0.05%
58 | CC1(C)OC(=O)C2=C(C[C@@H](C3CCCC3)O[C@@H]2c2ccc(Cl)cc2)O1 | -0.0095%
59 | COc1ccccc1-c1ccc([C@H]2[C@H](CO)N(C(=O)C3CC3)C23CN(C(C)=O)C3)cc1 | -0.188%
60 | CN1C(=O)c2cc(NC(=O)C3CCOCC3)ccc2OC[C@@H]2O[C@H](CC(=O)NCc3ccccc3F)CC[C@H]21 | 99.5% (active)
61 | O=C(NCCN1CCOCC1)c1ccc2c(c1)N(Cc1cccc(Cl)c1)C(=O)c1ccccc1S2(=O)=O | 0.148%
62 | COC(=O)C[C@@H]1CC[C@@H]2[C@H](COc3ccc(NC(=O)Nc4cccc(F)c4)cc3C(=O)N2C)O1 | 59.2% (active)
63 | CCOC(=O)[C@H]1Nc2ccc(Cl)cc2[C@@H]2[C@H]1C1CC(c3ccccc31)N2C(=O)OCc1ccccc1 (stereo partly specified) | -3.61%
64 | Cc1ccccc1NC(=O)c1cc(S(=O)(=O)Nc2cccc(C(=O)O)c2)ccc1Cl | 65.6% (active)
65 | O=C(CN1CCOCC1)NC[C@@H]1N[C@@H](CO)[C@@H]1c1ccc(-c2ccccc2)cc1 | 0.253%
66 | CSc1ccc(CN2CCC2(C)C(=O)NCc2ccccc2Br)cc1 (stereo unspecified) | -0.129%
67 | COC(=O)[C@@H]1[C@@H](CO)[C@@H]2Cn3c(ccc(-c4ccc(OC)cc4)c3=O)[C@@H]2N1C | 0.459%
68 | CCNS(=O)(=O)c1ccc(CCC(=O)N2CCN(c3ccc(OC)cc3)CC2)cc1 | 31.3% (active)
69 | Cc1nc(CN(C)C(=O)CC2C(=O)NCCN2Cc2ccc(F)cc2)cs1 (stereo unspecified) | -0.598%
70 | COc1ccc(Sc2ccc(NC(=O)c3cccc(Cl)c3)cc2C#N)cc1 | 2.08%
71 | COc1ccc(-c2ccccc2C2Cc3nnccc3CN2C(=O)Nc2ccccc2)cc1 (stereo unspecified) | -0.134%
72 | Cc1cc2ccccc2n1CCNC(=O)COc1ccc2ccccc2c1 | 51.8% (active)
73 | CC[C@@H](C)[C@H](NC(=O)CCc1c(C)c2cc3c4c(oc3c(C)c2oc1=O)CCCC4)C(=O)O | -0.004%
74 | NC1=NC2(CCCCC2)N(c2ccc(F)cc2F)C(N)=N1 | 522% (active)
75 | CC1CC(=O)Nc2ccccc2N1S(=O)(=O)c1cccs1 (stereo unspecified) | 28.3% (active)
76 | CC1=C(C(=O)N(C(C)C)C(C)C)CC(CC(=O)NCCCCc2ccccc2)C(=O)N1CCC1=CCCCC1 (stereo unspecified) | 1.3%
